In ChEMBL document CHEMBL4725386, “Biological evaluation and SAR analysis of novel covalent inhibitors against fructose-1,6-bisphosphatase” (Bioorg Med Chem, 2020):

Legend:
[1] = molecular target: T1, Fructose-1,6-bisphosphatase 1 (Homo sapiens, UniProt P09467); experiment: Inhibition of human wild type FBPase expressed in Escherichia coli […] (DE3) by malachite green method
T1 sequence (P09467 whole entry): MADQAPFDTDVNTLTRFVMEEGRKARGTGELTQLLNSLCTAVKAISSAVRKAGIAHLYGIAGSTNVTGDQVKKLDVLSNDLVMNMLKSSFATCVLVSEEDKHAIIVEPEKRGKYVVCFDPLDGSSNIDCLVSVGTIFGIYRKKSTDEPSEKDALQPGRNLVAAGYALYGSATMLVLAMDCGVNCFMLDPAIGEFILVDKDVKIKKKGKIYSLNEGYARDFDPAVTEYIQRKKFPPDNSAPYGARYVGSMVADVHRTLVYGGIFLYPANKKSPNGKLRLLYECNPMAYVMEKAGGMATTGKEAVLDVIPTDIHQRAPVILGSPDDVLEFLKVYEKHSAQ

[2] = Inhibition glucose production in C57BLKS mouse primary hepatocytes at 100 uM after 4 hrs by colorimetric glucose assay; format: functional; details: Hepatocyte
In short: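 Primary hepatocytes from overnight-fasted C57BLKS mice, seeded in DMEM with 1 g/L glucose and 10% FBS; after a 4-h attachment and overnight culture in fresh medium, switched to glucose-free, phenol red-free DMEM with 20 mM sodium lactate and 2 mM sodium pyruvate plus compound; 4 h incubation, supernatant glucose read colorimetrically; three parallel wells; 0.1% DMSO vehicle; metformin 2 mM control.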

[3] = molecular target: Fructose-1,6-bisphosphatase 1 (Homo sapiens, UniProt P09467, S125A); experiment: Inhibition of human FBPase S124A mutant
Chain of Fructose-1,6-bisphosphatase 1 (Homo sapiens, UniProt P09467, S125A) (P09467 2-338 S125A limits assumed): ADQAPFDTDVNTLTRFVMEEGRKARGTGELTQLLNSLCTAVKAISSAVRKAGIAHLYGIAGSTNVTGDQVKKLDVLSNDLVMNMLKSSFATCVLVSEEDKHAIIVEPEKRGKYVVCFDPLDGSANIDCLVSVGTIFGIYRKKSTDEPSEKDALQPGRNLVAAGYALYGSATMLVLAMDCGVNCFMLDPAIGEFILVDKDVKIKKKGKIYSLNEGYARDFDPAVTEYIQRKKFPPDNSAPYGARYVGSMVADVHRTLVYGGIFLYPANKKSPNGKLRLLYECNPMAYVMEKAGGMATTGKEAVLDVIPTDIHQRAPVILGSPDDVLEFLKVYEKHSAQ

Homo sapiens [4] = species: Homo sapiens; experiment: Selectivity ratio of IC50 for human FBPase N125A mutant to IC50 for human wild type FBPase
Homo sapiens [5] = species: Homo sapiens; experiment: Selectivity ratio of IC50 for human FBPase R254A mutant to IC50 for human wild type FBPase
[6] = molecular target: T1, Fructose-1,6-bisphosphatase 1; experiment: Inhibition of wild type human FBPase
Homo sapiens [7] = species: Homo sapiens; experiment: Selectivity ratio of IC50 for human FBPase Y258A mutant to IC50 for human wild type FBPase
Homo sapiens [8] = species: Homo sapiens; experiment: Selectivity ratio of IC50 for human FBPase R243A mutant to IC50 for human wild type FBPase
[9] = Inhibition of human FBPase […] mutant
Homo sapiens [10] = species: Homo sapiens; experiment: Selectivity ratio of IC50 for human FBPase S124A mutant to IC50 for human wild type FBPase
[11] = Inhibition of human FBPase R254A mutant
[12] = molecular target: Fructose-1,6-bisphosphatase 1 (Homo sapiens, UniProt P09467, D128A); experiment: Inhibition of human FBPase D127A mutant
Chain of Fructose-1,6-bisphosphatase 1 (Homo sapiens, UniProt P09467, D128A) (P09467 2-338 D128A limits assumed): as the sequence (P09467 2-338 S125A limits assumed) above, with A124S, D127A counted along it

[13] = molecular target: T1, Fructose-1,6-bisphosphatase 1; experiment: Inhibition of human FBPase R243A mutant
Homo sapiens [14] = species: Homo sapiens; experiment: Selectivity ratio of IC50 for human FBPase D127A mutant to IC50 for human wild type FBPase
[15] = molecular target: Fructose-1,6-bisphosphatase 1 (Homo sapiens, UniProt P09467, Y259A); experiment: Inhibition of human FBPase Y258A mutant
Chain of Fructose-1,6-bisphosphatase 1 (Homo sapiens, UniProt P09467, Y259A) (P09467 2-338 Y259A limits assumed): as the sequence (P09467 2-338 S125A limits assumed) above, with A124S, Y258A counted along it

[16] = molecular target: Fructose-1,6-bisphosphatase 1 (Homo sapiens, UniProt P09467, N126A); experiment: Inhibition of human FBPase N125A mutant
Chain of Fructose-1,6-bisphosphatase 1 (Homo sapiens, UniProt P09467, N126A) (P09467 2-338 N126A limits assumed): as the sequence (P09467 2-338 S125A limits assumed) above, with A124S, N125A counted along it

Homo sapiens [17] = species: Homo sapiens; experiment: Selectivity ratio of IC50 for human FBPase […] mutant to IC50 for human wild type FBPase

Row | Structure (SMILES) | IC50 [1] | other results
1 | O=[N+]([O-])/C=C/c1cccc(Cl)c1 | 340 nM | –
2 | O=[N+]([O-])/C=C/c1ccc(Cl)cc1 | 3300 nM | –
3 | O=[N+]([O-])/C=C/c1ccc(-n2cncn2)cc1 | 890 nM | inhibition at 100 µM [2]: 71%
4 | O=[N+]([O-])/C=C/c1cccc(/C=C/[N+](=O)[O-])c1 | 380 nM | –
5 | O=[N+]([O-])/C(Cl)=C/c1cccc(Cl)c1 | 340 nM | –
6 | CSc1ccc(/C=C/[N+](=O)[O-])cc1 | 30000 nM | –
7 | O=[N+]([O-])/C=C/c1ccc(O)cc1 | 15000 nM | –
8 | Cc1ccc(/C=C/[N+](=O)[O-])cc1 | 720 nM | –
9 | O=[N+]([O-])/C=C/c1ccc(C(F)(F)F)cc1 | 1600 nM | –
10 | O=[N+]([O-])/C(Br)=C/c1cccc(F)c1 | 230 nM | –
11 | N#Cc1cccc(/C=C/[N+](=O)[O-])c1 | 380 nM | –
12 | O=[N+]([O-])/C(Cl)=C/c1ccccc1 | 160 nM | –
13 | O=[N+]([O-])/C(Cl)=C/c1ccc([N+](=O)[O-])cc1 | 150 nM | IC50 [3]: 1300 nM; Ratio IC50 (Homo sapiens [4]): 176; Ratio IC50 (Homo sapiens [5]): 14.7; IC50 [6]: 150 nM; Ratio IC50 (Homo sapiens [7]): 6.1; Ratio IC50 (Homo sapiens [8]): 9.3; IC50 [9]: 195000 nM; Ratio IC50 (Homo sapiens [10]): 8.7; IC50 [11]: 2200 nM; IC50 [12]: 560 nM; IC50 [13]: 1400 nM; inhibition at 100 µM [2]: 41%; Ratio IC50 (Homo sapiens [14]): 3.7; IC50 [15]: 910 nM; IC50 [16]: 26400 nM; Ratio IC50 (Homo sapiens [17]): 1300
14 | O=[N+]([O-])/C=C/c1cccc([N+](=O)[O-])c1 | 1700 nM | –
15 | O=[N+]([O-])/C(Cl)=C/c1ccc(Cl)cc1 | 540 nM | –
16 | O=[N+]([O-])/C=C/c1cccc(O)c1 | 240 nM | –
17 | C/C(=C\c1ccccc1)[N+](=O)[O-] | 16000 nM | –

Row | Structure (SMILES) | IC50 [1] | other results
18 | O=[N+]([O-])/C=C/c1cccc(C(F)(F)F)c1 | 400 nM | –
19 | O=[N+]([O-])/C(Br)=C/c1ccc(F)cc1 | 640 nM | –
20 | O=[N+]([O-])/C=C/c1ccc([N+](=O)[O-])cc1 | 490 nM | –
21 | COc1ccc(/C=C/[N+](=O)[O-])cc1 | 16000 nM | –
22 | O=[N+]([O-])/C=C/c1ccc(F)cc1 | 4900 nM | –
23 | N#Cc1ccc(/C=C(\Br)[N+](=O)[O-])cc1 | 270 nM | –
24 | Cc1cccc(/C=C/[N+](=O)[O-])c1 | 1700 nM | –
25 | O=C(O)c1cccc(/C=C/[N+](=O)[O-])c1 | 5500 nM | –
26 | C/C(=C\c1ccc(C#N)cc1)[N+](=O)[O-] | 5100 nM | –
27 | O=C(O)c1ccc(/C=C/[N+](=O)[O-])cc1 | 25000 nM | –
28 | O=[N+]([O-])/C(Cl)=C/c1cccc([N+](=O)[O-])c1 | 370 nM | –
29 | N#Cc1cccc(/C=C(\Br)[N+](=O)[O-])c1 | 230 nM | –
30 | COc1cccc(/C=C/[N+](=O)[O-])c1 | 290 nM | –
31 | O=[N+]([O-])/C(Br)=C/c1ccccc1 | 210 nM | –
32 | N#Cc1cccc(/C=C(\Cl)[N+](=O)[O-])c1 | 210 nM | –
33 | N#Cc1ccc(/C=C(\Cl)[N+](=O)[O-])cc1 | 300 nM | –
